ChEMBL document CHEMBL1151761, “Radiohalogenated prostate-specific membrane antigen (PSMA)-based ureas as imaging agents for prostate cancer” (J Med Chem, 2008)

Legend:
Assay type in all cases: ADME, organism-based
[1] = Ratio of drug level in tumor to small intestine of human PSMA expressing PC3 PIP and PSMA deficient human PC3 flu cells xenografted SCID mouse at 2 uCi, iv after 2 hrs; details: in vivo
Procedure, shortened: (§1)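 Male SCID mice carried subcutaneous xenografts: PSMA+ PC-3 PIP behind the left shoulder and PSMA− PC-3 flu behind the right, 1–5 × 10^6 cells in HBSS. Mice were used at 3–5 mm tumor diameter. 2 μCi was given by tail vein, and 4 mice per time point were killed by cervical dislocation. %ID/g came from a standard dilution of the dose, decay-corrected. Ratio is PIP tumor %ID/g to organ %ID/g.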

[2] = Ratio of drug level in PC3 PIP tumor to PC3 flu tumor of human PSMA expressing PC3 PIP and PSMA deficient human PC3 flu cells xenografted SCID mouse at 2 uCi, iv after 2 hrs; details: in vivo
Procedure, shortened: (§2)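 Male SCID mice carried subcutaneous PSMA+ PC-3 PIP (left shoulder) and PC-3 flu (right shoulder) xenografts, 1-5 × 10^6 cells in HBSS, and were used at 3-5 mm tumor diameter. Tail-vein injection of 2 µCi radioligand; four mice per time point, killed by cervical dislocation. %ID/g from a standard dilution of the dose, decay-corrected, mean ± SD; PIP tumor:organ ratios.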

[3] = Ratio of drug level in tumor to lung of human PSMA expressing PC3 PIP and PSMA deficient human PC3 flu cells xenografted SCID mouse at 2 uCi, iv after 2 hrs; details: in vivo; procedure, shortened: as §2
Lung [4] = experiment: Biodistribution in lung of PSMA expressing human PC3 PIP and PSMA deficient human PC3 flu cells xenografted SCID mouse at 2 uCi, iv after 60 mins; details: in vivo, 1 h
[5] = Ratio of drug level in tumor to blood of human PSMA expressing PC3 PIP and PSMA deficient human PC3 flu cells xenografted SCID mouse at 2 uCi, iv after 2 hrs
Procedure, shortened: (§3)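 Male SCID mice carried subcutaneous xenografts of PSMA+ PC-3 PIP cells behind the left shoulder and PSMA− PC-3 flu cells behind the right (1–5 × 10^6 cells in HBSS), used at a tumour diameter of 3–5 mm. Each mouse received 2 μCi of radioiodinated tracer via the tail vein. Tissues were harvested at each time point for %ID/g against a standard dilution of the dose, decay-corrected. Ratios are PIP tumour:organ.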

Heart = experiment: Biodistribution in heart of PSMA expressing human PC3 PIP and PSMA deficient human PC3 flu cells xenografted SCID mouse at 2 uCi, iv after 60 mins; details: in vivo, 1 h
[6] = Biodistribution in PC3 flu tumor of PSMA expressing human PC3 PIP and PSMA deficient human PC3 flu cells xenografted SCID mouse at 2 uCi, iv after 60 mins; details: in vivo, 1 h; procedure, shortened: as §2
Lung [7] = experiment: Biodistribution in lung of PSMA expressing human PC3 PIP and PSMA deficient human PC3 flu cells xenografted SCID mouse at 2 uCi, iv after 30 mins; details: in vivo, 0.5 h
Pancreas [8] = experiment: Biodistribution in pancreas of PSMA expressing human PC3 PIP and PSMA deficient human PC3 flu cells xenografted SCID mouse at 2 uCi, iv after 2 hrs; details: in vivo
Spleen = experiment: Biodistribution in spleen of PSMA expressing human PC3 PIP and PSMA deficient human PC3 flu cells xenografted SCID mouse at 2 uCi, iv after 60 mins; details: in vivo, 1 h
[9] = Ratio of drug level in tumor to large intestine of human PSMA expressing PC3 PIP and PSMA deficient human PC3 flu cells xenografted SCID mouse at 2 uCi, iv after 2 hrs; details: in vivo; procedure, shortened: as §2
Lung [10] = experiment: Biodistribution in lung of PSMA expressing human PC3 PIP and PSMA deficient human PC3 flu cells xenografted SCID mouse at 2 uCi, iv after 5 hrs; details: in vivo
[11] = Ratio of drug level in tumor to stomach of human PSMA expressing PC3 PIP and PSMA deficient human PC3 flu cells xenografted SCID mouse at 2 uCi, iv after 60 mins; details: in vivo, 1 h; procedure, shortened: as §1
[12] = Biodistribution in large intestine of PSMA expressing human PC3 PIP and PSMA deficient human PC3 flu cells xenografted SCID mouse at 2 uCi, iv after 30 mins; details: in vivo, 0.5 h; procedure, shortened: as §2
[13] = Ratio of drug level in tumor to blood of human PSMA expressing PC3 PIP and PSMA deficient human PC3 flu cells xenografted SCID mouse at 2 uCi, iv after 5 hrs; procedure, shortened: as §3
[14] = Biodistribution in small intestine of PSMA expressing human PC3 PIP and PSMA deficient human PC3 flu cells xenografted SCID mouse at 2 uCi, iv after 60 mins; details: in vivo, 1 h; procedure, shortened: as §2
[15] = Biodistribution in small intestine of PSMA expressing human PC3 PIP and PSMA deficient human PC3 flu cells xenografted SCID mouse at 2 uCi, iv after 30 mins; details: in vivo, 0.5 h; procedure, shortened: as §2
[16] = Biodistribution in small intestine of PSMA expressing human PC3 PIP and PSMA deficient human PC3 flu cells xenografted SCID mouse at 2 uCi, iv after 2 hrs; details: in vivo; procedure, shortened: as §2
[17] = Ratio of drug level in tumor to liver of human PSMA expressing PC3 PIP and PSMA deficient human PC3 flu cells xenografted SCID mouse at 2 uCi, iv after 30 mins; details: in vivo, 0.5 h; procedure, shortened: as §2
[18] = Ratio of drug level in tumor to kidney of human PSMA expressing PC3 PIP and PSMA deficient human PC3 flu cells xenografted SCID mouse at 2 uCi, iv after 5 hrs; details: in vivo; procedure, shortened: as §2
[19] = Biodistribution in PC3 flu tumor of PSMA expressing human PC3 PIP and PSMA deficient human PC3 flu cells xenografted SCID mouse at 2 uCi, iv after 5 hrs; details: in vivo; procedure, shortened: as §2
[20] = Ratio of drug level in tumor to blood of human PSMA expressing PC3 PIP and PSMA deficient human PC3 flu cells xenografted SCID mouse at 2 uCi, iv after 60 mins; procedure, shortened: as §3
[21] = Ratio of drug level in tumor to large intestine of human PSMA expressing PC3 PIP and PSMA deficient human PC3 flu cells xenografted SCID mouse at 2 uCi, iv after 30 mins; details: in vivo, 0.5 h; procedure, shortened: as §2
[22] = Ratio of drug level in tumor to pancreas of human PSMA expressing PC3 PIP and PSMA deficient human PC3 flu cells xenografted SCID mouse at 2 uCi, iv after 30 mins; details: in vivo, 0.5 h; procedure, shortened: as §2
Pancreas [23] = experiment: Biodistribution in pancreas of PSMA expressing human PC3 PIP and PSMA deficient human PC3 flu cells xenografted SCID mouse at 2 uCi, iv after 5 hrs; details: in vivo
Muscle tissue = experiment: Biodistribution in muscle of PSMA expressing human PC3 PIP and PSMA deficient human PC3 flu cells xenografted SCID mouse at 2 uCi, iv after 30 mins; details: in vivo, 0.5 h
Pancreas [24] = experiment: Biodistribution in pancreas of PSMA expressing human PC3 PIP and PSMA deficient human PC3 flu cells xenografted SCID mouse at 2 uCi, iv after 30 mins; details: in vivo, 0.5 h
[25] = Ratio of drug level in tumor to stomach of human PSMA expressing PC3 PIP and PSMA deficient human PC3 flu cells xenografted SCID mouse at 2 uCi, iv after 2 hrs; details: in vivo; procedure, shortened: as §1
Blood = experiment: Biodistribution in blood of PSMA expressing human PC3 PIP and PSMA deficient human PC3 flu cells xenografted SCID mouse at 2 uCi, iv after 2 hrs; details: in vivo

SMILES: O=C(O)CC[C@H](NC(=O)N[C@@H](CCCCNC(=O)c1ccc([18F])cc1)C(=O)O)C(=O)O
- Ratio [1]: 12
- Ratio [2]: 15
- Ratio [3]: 4
- Drug uptake (Lung [4]): 0.5 % ID/g
- Kp at 2 h [5]: 9
- Drug uptake (Heart): 0.2 % ID/g
- Drug uptake [6]: 0.3 % ID/g
- Drug uptake (Lung [7]): 1.7 % ID/g
- Drug uptake (Pancreas [8]): 0.15 % ID/g
- Drug uptake (Spleen): 7.2 % ID/g
- Ratio [9]: 19
- Drug uptake (Lung [10]): 0.1 % ID/g
- Ratio [11]: 26
- Drug uptake [12]: 1.2 % ID/g
- Kp at 5 h [13]: 117
- Drug uptake [14]: 0.6 % ID/g
- Drug uptake [15]: 1.7 % ID/g
- Drug uptake [16]: 0.3 % ID/g
- Ratio [17]: 1
- Ratio [18]: 0.3
- Drug uptake [19]: 0.1 % ID/g
- Kp at 1 h [20]: 9
- Ratio [21]: 7
- Ratio [22]: 11
- Drug uptake (Pancreas [23]): 0.05 % ID/g
- Drug uptake (Muscle tissue): 2.4 % ID/g
- Drug uptake (Pancreas [24]): 0.8 % ID/g
- Ratio [25]: 13
- Drug uptake (Blood): 0.4 % ID/g
